In the library only some 6.4% were active in any assay of this set; here they are far more common.
Tb MetRS inh: blocks T. brucei methionyl-tRNA synthetase activity; purified T. brucei MetRS, ATP depletion, Kinase-Glo luminescence; AID 624268; 360,000 compounds, 0.4% hits; inhibition, % at 11.9 µM;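 active = inhibition above a per-plate cutoff of the control wells' mean inhibition plus 3 SD, cut at about 5.5% in these data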;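 also: 0% = DMSO wells median and 100% = median of wells with control inhibitor compound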
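Material: T. brucei methionyl-tRNA synthetase, purified; reagent: substrates ATP, L-methionine and bulk Escherichia coli tRNA; dosing: 11.9 µM single point; timing: 15 min plus 2 h at 25 °C; detection: luminescence of leftover ATP; evaluation: % inhibition; control set: DMSO-only wells as low control; replicates: singlicate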
NR3A LBD binder: NR3A (human) ligand-binding domain modulation. NR3A LBD differential scanning fluorimetry, Tm shift; 0% = protein alone, 100% = glycine-bound protein. Tm shift relative to glycine control, % at 25 µM. 340,000 compounds, 2.5% hits;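 active = melting temperature shift of at least 10% of the positive control shift, at one fixed dose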
CHOP inhibitor: inhibitors of CHOP induction in ER stress response. CHO-K1 CHOP-promoter luciferase, tunicamycin-induced, 15-18 h. inhibition, % at 10 µM. 220,000 compounds, 3.8% hits;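 active = compounds that reduced the stress-induced luciferase reporter signal by more than about 70% of percent inhibition, limit read from the data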;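 also: 0% = tunicamycin plus vehicle and 100% = wells without tunicamycin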
EBV gp42 block: inhibitors of Epstein-Barr virus glycoprotein 42; inhibition, % (tested at 21.74 µM); 220,000 compounds, 0.42% hits; AID 1085; Fluorescence polarization binding assay, mP read-out; in the data active = inhibition above about 50%
Target sequence (Q1HVG2 whole entry, looked up): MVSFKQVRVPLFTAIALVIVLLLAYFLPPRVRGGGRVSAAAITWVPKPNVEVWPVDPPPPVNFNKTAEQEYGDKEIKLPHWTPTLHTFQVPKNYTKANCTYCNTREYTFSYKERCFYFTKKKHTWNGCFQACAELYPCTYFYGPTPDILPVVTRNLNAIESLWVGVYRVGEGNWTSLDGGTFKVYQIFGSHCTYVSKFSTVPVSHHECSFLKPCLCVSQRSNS
WT yeast gro inh: growth inhibition of WT yeast, mitochondrial fusion screen; 190,000 compounds, 2.1% hits; mitochondrial fusion phenotypic screen, WT strain; inhibition, % at 10 µM; in the data active = inhibition above about 58%; tested in S. cerevisiae
MPTP inh: inhibitors of mitochondrial permeability transition pore | isolated mouse mitochondria, Ca2+ swelling absorbance, 30 min | inhibition, % at 10 µM | 360,000 compounds, 1.4% hits | AID 602449;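 active = inhibition of 50% or more, scaled per plate between neutral and stimulator controls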;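 also: 0% = DMSO wells given calcium and 100% = 1 mM EGTA wells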
Rh123 counter: mitochondrial membrane potential, counter-screen. shares compounds with MPTP inh. isolated mitochondria, Rhodamine 123 fluorescence. 5,000 compounds, 78% hits. inhibition, % at 10 µM; in the data active = inhibition above about 22%;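 also: 0% = DMSO vehicle and 100% = positive control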
MPTP swell DR: dose response confirmation of mitochondrial permeability transition pore inhibitors. shares compounds with MPTP inh. 780 compounds, 58% hits. IC50, µM. isolated mitochondria swelling, absorbance; in the data active = IC50 below about 20 µM
MPTP counter DR: counter-screen for mitochondrial permeability transition pore inhibitors, dose response; isolated mitochondria counterscreen, fluorescence read-out; 780 compounds, 49% hits; shares compounds with MPTP inh; IC50, µM; AID 651564; in the data active = IC50 below about 80 µM
* marks the source's active call; other numbers are inactive results; i = inactive; · = no result shown.

SMILES	Tb MetRS inh	NR3A LBD binder	CHOP inhibitor	EBV gp42 block	WT yeast gro inh	MPTP inh	Rh123 counter	others
COc1ccccc1N(C)S(=O)(=O)c1ccc(C(=O)OCC(=O)NCc2ccco2)cc1	0	-1	18	-12	-8	51*	-1	MPTP swell DR=>100;MPTP counter DR=>80
Cc1sc2ncnc(NCC3COc4ccccc4O3)c2c1C (stereo not drawn)	-1	1	76*	4	6	100*	95*
O=C(NC(=S)Nc1nc(-c2cccc([N+](=O)[O-])c2)cs1)c1cc(Cl)ccc1Cl	-1	11*	7	-19	20	57*	13	MPTP swell DR=19*;MPTP counter DR=<2.5*
CCC(C)c1c(O)nc(SCC(=O)c2ccccc2)[nH]c1=O (stereo not drawn)	0	0	53	-8	-17	-2	·
Cc1cc(/C=N/NC(=O)C(=O)NCc2ccccn2)c(C)n1-c1cccc(Br)c1	-1	-12	52	-2	9	3	·
O=C1c2ccccc2C(=O)C1c1ccc(Cl)cc1	0	3	·	·	·	0	·
COc1ccc(-c2nc(CCNC(=O)c3cccs3)cs2)cc1	0	0	11	-25	29	64*	15	MPTP swell DR=i;MPTP counter DR=47*
CCOC(=O)c1sc2nc(N3CCCC3)c3c(c2c1N)CC(C)(C)OC3	-2	-4	-1	-7	11	1	·
O=S(=O)(Nc1ncnc2scc(-c3ccc(F)cc3)c12)c1cc(F)ccc1F	2	1	19	-15	·	57*	75*
O=C(Nc1cccc(C(F)(F)F)c1)c1ccco1	-1	-3	15	-18	10	5	·
COc1cccc2[nH]c3c(N4CCc5ccccc5C4)ncnc3c12	·	-2	-30	-6	·	·	·
Cn1c(N2CCN(S(=O)(=O)c3ccc(Cl)cc3)CC2)nc2ccccc21	2	0	18	-14	10	-3	·
Cc1ccc(NC(=O)Cn2c(=O)cnc3ccccc32)cc1S(=O)(=O)N1CCOCC1	0	1	·	·	·	2	·
CCn1nc([N+](=O)[O-])c(C(C#N)c2nc3ccccc3n2C)c(Cl)c1=O (stereo not drawn)	0	-2	34	-5	-16	54*	67*
CCN1/C(=C/c2sc(-c3ccccc3C)c[n+]2C)Sc2ccccc21	0	-2	81*	-10	77*	95*	107*
CN1CCN(CC(=O)N2c3ccccc3C(C)(c3ccccc3)CC2(C)C)CC1 (stereo not drawn)	-1	-2	15	-12	7	74*	-9	MPTP swell DR=i;MPTP counter DR=>80
Cc1ccc(NC(=O)NCc2ccncc2)cc1Cl	2	-2	0	-11	6	63*	79*
COc1ccc(N2CCN(C(CNC(=O)c3ccco3)c3ccco3)CC2)cc1 (stereo not drawn)	0	0	·	·	·	0	·
CCNC(=S)Nc1ccc(Cl)c(C(F)(F)F)c1	1	-1	61	-7	23	91*	95*
O=C(NC(=S)NCCN1CCOCC1)c1cccc(Cl)c1	0	-2	2	2	5	-1	·
Cc1ccc(NC(=S)Nc2ccc(Cl)c(Cl)c2)c(OC(F)F)c1	1	15*	82*	11	80*	100*	90*
CCC(=O)OCC(=O)Nc1ccc(OC)cc1[N+](=O)[O-]	0	-1	13	-11	2	0	·
COc1cc(-c2nc(-c3ccccc3)c(-c3ccc(F)cc3)[nH]2)cc2c1OCO2	-1	9	70*	-9	3	89*	63*
Cc1nc2c(C(=O)NCCC(C)C)c[nH]n2c(=O)c1Cl	-1	-28	20	-3	-6	-3	·
Nc1nc2ccc(Cl)cc2cc1C(=O)NCCc1c[nH]c2ccccc12	1	·	·	·	·	84*	91*
SMILES	Tb MetRS inh	NR3A LBD binder	CHOP inhibitor	EBV gp42 block	WT yeast gro inh	MPTP inh	Rh123 counter	others
CC(C)(C)c1ccc(CC(=O)N2CCC2(C)C(=O)Nc2ccc(F)cc2F)cc1 (stereo not drawn)	0	·	·	·	·	0	·
CCCC(=O)OCCNc1cc(SCc2ccco2)c2nonc2c1[N+](=O)[O-]	0	-1	13	-4	18	0	·
Cc1cc(C)cc(NC(=S)Nc2ccc(Cl)c(Cl)c2)c1	0	22*	17	3	65	103*	89*
CN(CC(=O)Nc1cccc(F)c1)C(=O)C1CCN(C(=O)c2ccc(Cl)cc2)CC1	0	-1	·	·	·	0	·
CCOc1cc(/C=C2\N=C(SCC)SC2=O)cc([N+](=O)[O-])c1OC(C)=O	0	6	28	2	25	104*	37*
O=C(Nc1cccc(C(F)(F)F)c1)NC1CCCCC1	0	-4	87*	-5	16	93*	119*
O=C(CSc1ccc(C(F)(F)F)cc1[N+](=O)[O-])N1CCOCC1	-1	0	·	·	·	0	·
N#C/C(=C(/O)c1ccccc1F)c1nc2cc(C(F)(F)F)ccc2s1	0	9	26	-17	16	96*	92*
COc1ccc(COC(=O)c2ccc(S(=O)(=O)N3CCCCC3)cc2)cc1OC	0	3	·	·	·	-1	·
Cc1cc(C(=O)CSc2nc(N)cc(=O)[nH]2)c(C)n1-c1ccc(OC(F)F)cc1	0	-1	61	-2	-14	98*	89*
O=C1c2cccc(OCC(=O)N3CCCc4ccccc43)c2CCN1Cc1cccnc1	2	0	26	-19	-18	82*	34*
O=C(N/N=C/c1ccc(Cl)cc1)c1ccc2nc[nH]c2c1	0	·	·	·	·	0	·
CCCCc1ccc(NC(=S)NCc2ccc(OC)cc2)cc1	0	0	-12	-6	72*	57*	75*
Fc1cccc(CSc2nc3ncccc3[nH]2)c1	0	0	-5	-26	-3	-1	·
CCCCc1ccc(NC(=S)NCc2cccs2)cc1	0	11*	85*	22	8	84*	80*
Nc1cc(-c2cccc(F)c2)nn1S(=O)(=O)c1cccc2nsnc12	0	8	5	-24	9	0	·
COc1ccc(CNC(=S)Nc2ccc3nc(N4CCOCC4)cc(C)c3c2)cc1	0	-3	20	-1	6	3	·
Cc1ccc2cc(CN(CC3CCCO3)S(=O)(=O)c3c(C)ccc4nsnc34)c(=O)[nH]c2c1 (stereo not drawn)	0	1	-12	-25	-6	-4	·

Screening data (PubChem)
